Reference: ChEMBL document CHEMBL1125592, “Calcium channel blocking and positive inotropic activities of ethyl 5-cyano-1,4-dihydro-6-methyl-2-[(phenylsulfonyl)methyl]-4-aryl-3- pyridine-carboxylate and analogues. Synthesis and structure-activity relationships” (J Med Chem, 1991)
Blank lines part the entries; values can stand above or below the molecule they belong to.

Legend:
Oryctolagus cuniculus [1] = species on record: Oryctolagus cuniculus; test: Vasoconstrictor effect at a concentration of 10e-6 M using partially depolarized isolated rings from rabbit.; assay type: functional
Oryctolagus cuniculus [2] = species on record: Oryctolagus cuniculus; test: Vasoconstrictor effect at a concentration of 10e-5 M using partially depolarized isolated rings from rabbit.; assay type: functional
Oryctolagus cuniculus [3] = species on record: Oryctolagus cuniculus; test: Vasoconstrictor effect at a concentration of 10e-7 M using nondepolarized isolated rings from rabbit.; assay type: functional
Oryctolagus cuniculus [4] = species on record: Oryctolagus cuniculus; test: Vasoconstrictor effect at a concentration of 3 x 10e-8 M using nondepolarized isolated rings from rabbit.; assay type: functional
Oryctolagus cuniculus [5] = species on record: Oryctolagus cuniculus; test: Vasoconstrictor effect at a concentration of 10e-9 M using nondepolarized isolated rings from rabbit.; assay type: functional
Oryctolagus cuniculus [6] = species on record: Oryctolagus cuniculus; test: Vasoconstrictor effect at a concentration of 3 x 10e-8 M using partially depolarized isolated rings from rabbit.; assay type: functional
Oryctolagus cuniculus [7] = species on record: Oryctolagus cuniculus; test: Vasoconstrictor effect at a concentration of 10e-7 M using partially depolarized isolated rings from rabbit.; assay type: functional
Oryctolagus cuniculus [8] = species on record: Oryctolagus cuniculus; test: Vasoconstrictor effect at a concentration of 10e-6 M using nondepolarized isolated rings from rabbit.; assay type: functional
Oryctolagus cuniculus [9] = species on record: Oryctolagus cuniculus; test: Vasoconstrictor effect at a concentration of 3 x 10e-9 M using nondepolarized isolated rings from rabbit.; assay type: functional
Oryctolagus cuniculus [10] = species on record: Oryctolagus cuniculus; test: Vasoconstrictor effect at a concentration of 3 x 10e-9 M using partially depolarized isolated rings from rabbit.; assay type: functional
Oryctolagus cuniculus [11] = species on record: Oryctolagus cuniculus; test: Vasoconstrictor effect at a concentration of 10e-8 M using nondepolarized isolated rings from rabbit.; assay type: functional
Oryctolagus cuniculus [12] = species on record: Oryctolagus cuniculus; test: Vasoconstrictor effect at a concentration of 10e-5 M using nondepolarized isolated rings from rabbit.; assay type: functional
Oryctolagus cuniculus [13] = species on record: Oryctolagus cuniculus; test: Vasoconstrictor effect at a concentration of 10e-8 M using partially depolarized isolated rings from rabbit.; assay type: functional
Oryctolagus cuniculus [14] = species on record: Oryctolagus cuniculus; test: Vasoconstrictor effect at a concentration of 10e-9 M using partially depolarized isolated rings from rabbit.; assay type: functional
Oryctolagus cuniculus [15] = species on record: Oryctolagus cuniculus; test: Vasorelaxant effect at a concentration of 10e-9 M on rabbit aortic rings previously contracted with 50 mM KCl.; assay type: functional
Outline: (§1)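 Rabbit aortic rings precontracted with 50 mM KCl or 1.0 μM norepinephrine, then exposed to increasing concentrations of test agent. Relaxation recorded at each concentration.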

Oryctolagus cuniculus [16] = species on record: Oryctolagus cuniculus; test: Vasorelaxant effect at a concentration of 10e-9 M on rabbit aortic rings previously contracted with 1.0 uM Norepinephrine.; assay type: functional; outline: as §1
Oryctolagus cuniculus [17] = species on record: Oryctolagus cuniculus; test: Vasorelaxant effect at a concentration of 10e-8 M on rabbit aortic rings previously contracted with 50 mM KCl.; assay type: functional; outline: as §1
Oryctolagus cuniculus [18] = species on record: Oryctolagus cuniculus; test: Vasorelaxant effect at a concentration of 10e-5 M on rabbit aortic rings previously contracted with 50 mM KCl.; assay type: functional; outline: as §1
Oryctolagus cuniculus [19] = species on record: Oryctolagus cuniculus; test: Vasorelaxant effect at a concentration of 10e-4 M on rabbit aortic rings previously contracted with 50 mM KCl.; assay type: functional; outline: as §1
Oryctolagus cuniculus [20] = species on record: Oryctolagus cuniculus; test: Vasorelaxant effect at a concentration of 10e-7 M on rabbit aortic rings previously contracted with 50 mM KCl.; assay type: functional; outline: as §1
Oryctolagus cuniculus [21] = species on record: Oryctolagus cuniculus; test: Vasorelaxant effect at a concentration of 10e-7 M on rabbit aortic rings previously contracted with 1.0 uM Norepinephrine.; assay type: functional; outline: as §1
Oryctolagus cuniculus [22] = species on record: Oryctolagus cuniculus; test: Vasorelaxant effect at a concentration of 10e-8 M on rabbit aortic rings previously contracted with 1.0 uM Norepinephrine.; assay type: functional; outline: as §1
Oryctolagus cuniculus [23] = species on record: Oryctolagus cuniculus; test: Vasorelaxant effect at a concentration of 10e-5 M on rabbit aortic rings previously contracted with 1.0 uM Norepinephrine.; assay type: functional; outline: as §1
Oryctolagus cuniculus [24] = species on record: Oryctolagus cuniculus; test: Vasorelaxant effect at a concentration of 10e-6 M on rabbit aortic rings previously contracted with 1.0 uM Norepinephrine.; assay type: functional; outline: as §1
Oryctolagus cuniculus [25] = species on record: Oryctolagus cuniculus; test: Vasorelaxant effect at a concentration of 10e-4 M on rabbit aortic rings previously contracted with 1.0 uM Norepinephrine.; assay type: functional; outline: as §1
Oryctolagus cuniculus [26] = species on record: Oryctolagus cuniculus; test: Vasorelaxant effect at a concentration of 10e-6 M on rabbit aortic rings previously contracted with 50 mM KCl.; assay type: functional; outline: as §1
[27] = molecular target: Voltage-gated L-type calcium channel (Rattus norvegicus, UniProt P22002+Q02485+P27732); test: Affinity to bind dihydropyridine receptor (DHP receptor) by inhibiting the radioligand [3H]nitrendipine; assay type: protein assay
Outline: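 [3H]nitrendipine displacement, rat brain cortical membranes. Each compound first screened at 1000 nM; if inhibition exceeded 40%, a four- to seven-point curve with unlabeled compound was run. IC50 generally mean of two experiments, each in triplicate. ">1000 nM" means under 40% inhibition of control binding at 1000 nM.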

Rattus norvegicus [28] = species on record: Rattus norvegicus; test: Compound was tested for its effect on ventricular cantractility in isolated rat hearts.; assay type: functional, Cardiac ventricle
Outline: (§2)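 Coronary vasodilation and ventricular contractility measured in isolated Langendorff-perfused rat hearts. EC25 (concentration raising the parameter by 25%) given as mean ± SEM of four to six hearts.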

Rattus norvegicus [29] = species on record: Rattus norvegicus; test: Compound was tested for its effect on coronary vasodilator in isolated rat hearts.; assay type: functional; outline: as §2
Oryctolagus cuniculus [30] = species on record: Oryctolagus cuniculus; test: Vasoconstrictor effect at a concentration of 10e-8 M in presence of partially depolarized isolated rings from rabbits.; assay type: functional
Oryctolagus cuniculus [31] = species on record: Oryctolagus cuniculus; test: Vasoconstrictor effect at a concentration of 10e-6 M in presence of partially depolarized isolated rings from rabbits.; assay type: functional
Oryctolagus cuniculus [32] = species on record: Oryctolagus cuniculus; test: Vasoconstrictor effect at a concentration of 10e-7 M in presence of nondepolarized isolated rings from rabbits.; assay type: functional
Oryctolagus cuniculus [33] = species on record: Oryctolagus cuniculus; test: Vasoconstrictor effect at a concentration of 10e-5 M in presence of partially depolarized isolated rings from rabbits.; assay type: functional
Oryctolagus cuniculus [34] = species on record: Oryctolagus cuniculus; test: Vasoconstrictor effect at a concentration of 10e-9 M in presence of partially depolarized isolated rings from rabbits.; assay type: functional
Rattus norvegicus [35] = species on record: Rattus norvegicus; test: Compound was tested for its effect on ventricular contractility in isolated rat hearts.; assay type: functional, Cardiac ventricle; outline: as §2
Oryctolagus cuniculus [36] = species on record: Oryctolagus cuniculus; test: Vasoconstrictor effect at a concentration of 10e-9 M in presence of nondepolarized isolated rings from rabbits.; assay type: functional
Oryctolagus cuniculus [37] = species on record: Oryctolagus cuniculus; test: Vasoconstrictor effect at a concentration of 10e-4 M in presence of partially depolarized isolated rings from rabbits.; assay type: functional
Oryctolagus cuniculus [38] = species on record: Oryctolagus cuniculus; test: Vasoconstrictor effect at a concentration of 10e-4 M in presence of nondepolarized isolated rings from rabbits.; assay type: functional
Oryctolagus cuniculus [39] = species on record: Oryctolagus cuniculus; test: Vasoconstrictor effect at a concentration of 10e-5 M in presence of nondepolarized isolated rings from rabbits.; assay type: functional
Oryctolagus cuniculus [40] = species on record: Oryctolagus cuniculus; test: Vasoconstrictor effect at a concentration of 10e-7 M in presence of partially depolarized isolated rings from rabbits.; assay type: functional
Oryctolagus cuniculus [41] = species on record: Oryctolagus cuniculus; test: Vasoconstrictor effect at a concentration of 10e-8 M in presence of nondepolarized isolated rings from rabbits.; assay type: functional
Rattus norvegicus [42] = species on record: Rattus norvegicus; test: Cardiovascular activity in isolated rat heart, concentration producing 25% increase in CF (cardiac flow).; assay type: functional
Outline: (§3)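 Isolated Langendorff-perfused rat heart. Coronary flow (CF), LV +dP/dtmax and heart rate recorded during exposure to test agent. Value is the concentration giving a 25% rise in CF or in LV +dP/dtmax, mean ± SE. At least two hearts per compound.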

Rattus norvegicus [43] = species on record: Rattus norvegicus; test: Cardiovascular activity in isolated rat heart, concentration producing 25% increase in LV + dP/dtmax.; assay type: functional; outline: as §3

Molecule: NC[C@H](O)c1ccc(O)c(O)c1 [NOREPINEPHRINE]
Vasoconstriction effect (Oryctolagus cuniculus [1]): 106.3
Vasoconstriction effect (Oryctolagus cuniculus [2]): 137.2
Vasoconstriction effect (Oryctolagus cuniculus [3]): 80.2
Vasoconstriction effect (Oryctolagus cuniculus [4]): 49.1
Vasoconstriction effect (Oryctolagus cuniculus [5]): 0
Vasoconstriction effect (Oryctolagus cuniculus [6]): 63.4
Vasoconstriction effect (Oryctolagus cuniculus [7]): 84.4
Vasoconstriction effect (Oryctolagus cuniculus [8]): 112.6
Vasoconstriction effect (Oryctolagus cuniculus [9]): 0
Vasoconstriction effect (Oryctolagus cuniculus [10]): 18.2
Vasoconstriction effect (Oryctolagus cuniculus [11]): 22.2
Vasoconstriction effect (Oryctolagus cuniculus [12]): 151.3
Vasoconstriction effect (Oryctolagus cuniculus [13]): 46.2
Vasoconstriction effect (Oryctolagus cuniculus [14]): 7.8

Molecule: NITROPRUSSIDE
Vasorelaxant effect (Oryctolagus cuniculus [15]; Aorta): -5.9
Vasorelaxant effect (Oryctolagus cuniculus [16]; Aorta): -0.003
Vasorelaxant effect (Oryctolagus cuniculus [17]; Aorta): -4.8
Vasorelaxant effect (Oryctolagus cuniculus [18]; Aorta): 40.4
Vasorelaxant effect (Oryctolagus cuniculus [19]; Aorta): 52.1
Vasorelaxant effect (Oryctolagus cuniculus [20]; Aorta): 5.6
Vasorelaxant effect (Oryctolagus cuniculus [21]; Aorta): 7
Vasorelaxant effect (Oryctolagus cuniculus [22]; Aorta): 0.7
Vasorelaxant effect (Oryctolagus cuniculus [23]; Aorta): 39.8
Vasorelaxant effect (Oryctolagus cuniculus [24]; Aorta): 22.8
Vasorelaxant effect (Oryctolagus cuniculus [25]; Aorta): 55.8
Vasorelaxant effect (Oryctolagus cuniculus [26]; Aorta): 22

IC50 [27]: 152 nM
Molecule: CCOC(=O)C1=C(CS(=O)(=O)c2ccncc2)NC(C)=C(C#N)C1c1ccccc1C(F)(F)F (stereo in doubt; 54A)
EC25 (Rattus norvegicus [28]): 701 nM
EC25 (Rattus norvegicus [29]): 128 nM

IC50 [27]: 271 nM
Molecule: CCOC(=O)C1=C(CS(=O)(=O)c2ccncc2)NC(C)=C(C#N)C1c1ccccc1C(F)(F)F (stereo in doubt; 54)
Vasorelaxant effect (Oryctolagus cuniculus [15]): -4.8
Vasorelaxant effect (Oryctolagus cuniculus [16]): -0.9
Vasoconstriction effect (Oryctolagus cuniculus [30]): 4.5
Vasorelaxant effect (Oryctolagus cuniculus [17]): -8.6
Vasorelaxant effect (Oryctolagus cuniculus [18]): 53.8
Vasoconstriction effect (Oryctolagus cuniculus [31]): 2.4
Vasoconstriction effect (Oryctolagus cuniculus [32]): 0
Vasorelaxant effect (Oryctolagus cuniculus [19]): 88.9
Vasoconstriction effect (Oryctolagus cuniculus [33]): 0
Vasoconstriction effect (Oryctolagus cuniculus [34]): 3.3
EC25 (Rattus norvegicus [29]): 284 nM
EC25 (Rattus norvegicus [35]): 535 nM
Vasorelaxant effect (Oryctolagus cuniculus [20]): -9.1
Vasoconstriction effect (Oryctolagus cuniculus [36]): 0
Vasorelaxant effect (Oryctolagus cuniculus [21]): -1.8
Vasoconstriction effect (Oryctolagus cuniculus [37]): 0
Vasorelaxant effect (Oryctolagus cuniculus [22]): -1.4
Vasoconstriction effect (Oryctolagus cuniculus [38]): 0
Vasoconstriction effect (Oryctolagus cuniculus [39]): 0
Vasoconstriction effect (Oryctolagus cuniculus [40]): 5
Vasorelaxant effect (Oryctolagus cuniculus [23]): 0.7
Vasorelaxant effect (Oryctolagus cuniculus [24]): -2.3
Vasoconstriction effect (Oryctolagus cuniculus [41]): 0
Vasorelaxant effect (Oryctolagus cuniculus [25]): 4.2
Vasorelaxant effect (Oryctolagus cuniculus [26]): 6.2
EC25 (Rattus norvegicus [42]): 290 nM
EC25 (Rattus norvegicus [43]): 470 nM
